Here are results for three molecules from article PMC5820137 (Neuropharmacology, 2017).

SMILES strings stand for the structures.

One assay has as its system Cav2 VGCCs. As to conditions: cited from earlier work.
The next assay deals with cdk. As to conditions: cited from earlier work.
For the next assay, the target named is cdk5 (Homo sapiens, UniProt Q00535). Kind of assay: kinaseseeker kinase assay. The assay is classed as binding. Particulars: 2 μM.
For assay [1], the system named is SH-SY5Y cells. Description: MTS-based cell survival assay. On the set-up: species or system human.
The target of the next assay is cdk2 (Homo sapiens, UniProt P24941). Description: kinaseseeker kinase assay. Type of assay: binding. As to conditions: 2 μM. Summed up:
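Cell-free luminescent probe-displacement binding assay in rabbit reticulocyte lysate. Compound (2 μM) or DMSO control was incubated 30 min at room temperature, then 1 h with a kinase-specific probe. Luminescence was read, and values expressed as percent kinase activity remaining.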

The test system of a further assay is Cav2.1 VGCC. Kind of assay: Whole-cell perforated patch clamp of Cav2.1 current. Type of assay: cell-based. (Patch clamp records ionic current or voltage across a cell membrane.)
Assay [2] has as its system SH-SY5Y cells. Particulars: ref Tarr et al., 2014; cited from earlier work.
The test system of assay [3] is rectifying outward current in HEK293 cells. Kind of assay: Contaminating rectifying outward current during voltage steps in patch clamp. The assay is classed as cell-based. As to conditions: 50 μM; mean ± SEM, n = 7; across all voltages tested.
Where [4] appears, read: ref Liang et al., 2012, Tarr et al., 2013.

Chain of cdk5 (Q00535 whole entry, species assumed): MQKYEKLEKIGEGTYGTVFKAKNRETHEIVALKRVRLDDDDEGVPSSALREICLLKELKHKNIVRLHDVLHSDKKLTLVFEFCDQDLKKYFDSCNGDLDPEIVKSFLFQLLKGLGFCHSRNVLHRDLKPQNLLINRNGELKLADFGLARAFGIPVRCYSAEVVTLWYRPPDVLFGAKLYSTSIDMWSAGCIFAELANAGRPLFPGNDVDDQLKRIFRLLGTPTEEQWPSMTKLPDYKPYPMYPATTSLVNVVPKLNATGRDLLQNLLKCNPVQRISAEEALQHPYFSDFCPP

Take `CC[C@@H](CO)Nc1nc(NCc2ccccc2)c2ncn(C(C)C)c2n1` [(S)-roscovitine]: in the assay with Cav2 VGCCs (ref Buraei and Elmslie, 2008), the “Concentration needed for VGCC agonist activity” value is given as “above 500 μM” and the “Lower affinity than (R)-roscovitine (VGCC agonist activity)” value was 20 fold. The “Potency as cdk inhibitor, less than (R)-roscovitine” value in the assay on cdk (ref De Azevedo et al., 1997) is listed as 2 fold.

Take `CCCn1cnc2c(NCc3ccc(C)s3)nc(N[C@H](CC)CO)nc21` [GV-58]: the “Reduction of cdk5 activity” value on cdk5 is 10–20%. The “Effect on cell survival at 50 μM” value in the assay with SH-SY5Y cells [1] (50 μM, 24 h) is on record as “no significant effects on cell survival”. Also, in the assay with SH-SY5Y cells [1] (24 h exposure, 0.1–100 μM, normalized to vehicle), the “Effect on cell survival” value is given as “little or no effect on cell survival, even up to 100 μM”. Also, in the assay on Cav2 VGCCs (setting [4]), the “Higher potency and efficacy for Cav2 VGCCs than (R)-roscovitine” value was 4 fold. The “Reduction of cdk2 activity” value on cdk2 is 0–15%. The “Depolarization time to 50% of maximal effects on tail current integral” value with Cav2.1 VGCC (50 μM continuously present, steps to +20 mV of 1–100 msec) fell in the range of 2 to 4 ms. In addition, the “Shift of voltage-dependence of activation curves (peak tail current)” value in the assay on Cav2.1 VGCC (50 μM, 20 msec steps from −100 mV) is “did not show any shift”. Moreover, the “Shift to the left of IV plots (peak current during step)” value in the assay with Cav2.1 VGCC (50 μM, 20 msec steps from −100 mV, ascribed to contaminating outward current) was roughly 10 mV. Further, the “Tail current decay (slow deactivation) time constant” value in the assay with Cav2.1 VGCC (50 μM, tail current at −60 mV after 200 msec step to +60 mV) was determined as 9.16 ± 0.706 ms. In the assay with cdk (setting [4]), the “Reduction in cdk activity versus the parent molecule (R)-roscovitine” value is “greater than 20 fold”. In addition, the “Decrease in cell survival at 100 μM” value in the assay on SH-SY5Y cells [2] is on record as 8%. Moreover, in assay [3], the “Increase in rectifying current amplitude” value turned out to be 70 ± 10%.

As to `CC[C@H](CO)Nc1nc(NCc2ccccc2)c2ncn(C(C)C)c2n1` [(R)-roscovitine, reference compound], in the assay with SH-SY5Y cells [1] (24 h exposure), the “Concentrations giving a significant decrease in cell survival” value was no less than 10 µM.
